Reference: ChEMBL document CHEMBL4400530, “Synthesis and structure-activity relationship studies of water-soluble β-cyclodextrin-glycyrrhetinic acid conjugates as potential anti-influenza virus agents” (Eur J Med Chem, 2019)
The source made the active and inactive calls. The rule behind the calls is not given here.

Legend:
Influenza A virus = experiment: Antiviral activity against Influenza A virus (A/WSN/33(H1N1)) infected in MDCK cells assessed as reduction in virus-induced cytopathic effect at 50 uM after 40 hrs by CellTiter-Glo assay; type: functional, organism-based; conditions: A/WSN/1933(H1N1)
Procedure, shortened: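 MDCK cells seeded, grown overnight, then infected with A/WSN/33 (H1N1) at MOI 0.1 in DMEM with 1% FBS, 2 μg/mL TPCK-treated trypsin and test compound (final DMSO 1%). Compounds screened at a single 50 μM concentration. Incubation 40 h, then viability read by CellTiter-Glo luminescence. Oseltamivir positive control, DMSO negative control. Virus stock titres determined in MDCK cells by Reed and Muench.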

MDCK = experiment: Cytotoxicity against MDCK cells assessed as effect on cell viability at 50 uM measured after 36 hrs by CellTiter-Glo assay; type: cell-based, Canis lupus familiaris; conditions: dog
Procedure, shortened: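 MDCK cells (1 × 10⁴ per well) left to adhere 24 h at 37 °C, 5% CO₂. Medium then replaced with fresh medium containing compound at 50 μM, in triplicate. Controls received medium with 1% DMSO. Plates incubated 36 h at 37 °C, 5% CO₂, then viability read by CellTiter-Glo luminescence.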

CC(=O)OC[C@H]1O[C@@H]2O[C@H]3[C@H](OC(C)=O)[C@@H](OC(C)=O)[C@@H](O[C@H]4[C@H](OC(C)=O)[C@@H](OC(C)=O)[C@@H](O[C@H]5[C@H](OC(C)=O)[C@@H](OC(C)=O)[C@@H](O[C@H]6[C@H](OC(C)=O)[C@@H](OC(C)=O)[C@@H](O[C@H]7[C@H](OC(C)=O)[C@@H](OC(C)=O)[C@@H](O[C@H]8[C@H](OC(C)=O)[C@@H](OC(C)=O)[C@@H](O[C@H]1[C@H](OC(C)=O)[C@H]2OC(C)=O)O[C@@H]8COC(C)=O)O[C@@H]7COC(C)=O)O[C@@H]6COC(C)=O)O[C@@H]5Cn1cc(COCCOCCNC(=O)[C@@]2(C)CC[C@]5(C)CC[C@]6(C)C(=CC(=O)[C@@H]7[C@@]8(C)CC[C@H](O)C(C)(C)[C@@H]8CC[C@]76C)[C@@H]5C2)nn1)O[C@@H]4COC(C)=O)O[C@@H]3COC(C)=O
Activity (Influenza A virus): Active
Activity (MDCK): Non-Toxic

CC1(C)[C@@H](O)CC[C@]2(C)[C@H]3C(=O)C=C4[C@@H]5C[C@@](C)(C(=O)NCCOCCOCCOCCOCCOCCOCc6cn(C[C@H]7O[C@@H]8O[C@H]9[C@H](O)[C@@H](O)[C@@H](O[C@H]%10[C@H](O)[C@@H](O)[C@@H](O[C@H]%11[C@H](O)[C@@H](O)[C@@H](O[C@H]%12[C@H](O)[C@@H](O)[C@@H](O[C@H]%13[C@H](O)[C@@H](O)[C@@H](O[C@H]%14[C@H](O)[C@@H](O)[C@@H](O[C@H]7[C@H](O)[C@H]8O)O[C@@H]%14CO)O[C@@H]%13CO)O[C@@H]%12CO)O[C@@H]%11CO)O[C@@H]%10CO)O[C@@H]9CO)nn6)CC[C@]5(C)CC[C@@]4(C)[C@]3(C)CC[C@@H]12
Activity (Influenza A virus): Active
Activity (MDCK): Non-Toxic

CC(=O)OC[C@H]1O[C@@H]2O[C@H]3[C@H](OC(C)=O)[C@@H](OC(C)=O)[C@@H](O[C@H]4[C@H](OC(C)=O)[C@@H](OC(C)=O)[C@@H](O[C@H]5[C@H](OC(C)=O)[C@@H](OC(C)=O)[C@@H](O[C@H]6[C@H](OC(C)=O)[C@@H](OC(C)=O)[C@@H](O[C@H]7[C@H](OC(C)=O)[C@@H](OC(C)=O)[C@@H](O[C@H]8[C@H](OC(C)=O)[C@@H](OC(C)=O)[C@@H](O[C@H]1[C@H](OC(C)=O)[C@H]2OC(C)=O)O[C@@H]8COC(C)=O)O[C@@H]7COC(C)=O)O[C@@H]6COC(C)=O)O[C@@H]5Cn1cc(COCCOCCOCCOCCNC(=O)[C@@]2(C)CC[C@]5(C)CC[C@]6(C)C(=CC(=O)[C@@H]7[C@@]8(C)CC[C@H](O)C(C)(C)[C@@H]8CC[C@]76C)[C@@H]5C2)nn1)O[C@@H]4COC(C)=O)O[C@@H]3COC(C)=O
Activity (Influenza A virus): Active
Activity (MDCK): Non-Toxic

CC(=O)OC[C@H]1O[C@@H]2O[C@H]3[C@H](OC(C)=O)[C@@H](OC(C)=O)[C@@H](O[C@H]4[C@H](OC(C)=O)[C@@H](OC(C)=O)[C@@H](O[C@H]5[C@H](OC(C)=O)[C@@H](OC(C)=O)[C@@H](O[C@H]6[C@H](OC(C)=O)[C@@H](OC(C)=O)[C@@H](O[C@H]7[C@H](OC(C)=O)[C@@H](OC(C)=O)[C@@H](O[C@H]8[C@H](OC(C)=O)[C@@H](OC(C)=O)[C@@H](O[C@H]1[C@H](OC(C)=O)[C@H]2OC(C)=O)O[C@@H]8COC(C)=O)O[C@@H]7COC(C)=O)O[C@@H]6COC(C)=O)O[C@@H]5Cn1cc(CN2CCN(CCNC(=O)[C@@]5(C)CC[C@]6(C)CC[C@]7(C)C(=CC(=O)[C@@H]8[C@@]9(C)CC[C@H](O)C(C)(C)[C@@H]9CC[C@]87C)[C@@H]6C5)CC2)nn1)O[C@@H]4COC(C)=O)O[C@@H]3COC(C)=O
Activity (Influenza A virus): inactive
Activity (MDCK): Non-Toxic
